The source made the active and inactive calls. The rule behind the calls is not given here.
Experiments:
THP-1 [1] = assay: Cytotoxicity against human THP1 cells assessed as cell viability at 30 uM after 24 hrs by MTS assay; format: cell-based; conditions: thp-1, 24 h
Method in brief: (§1)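 MTS viability: cells at 50 000/well were preincubated 1 h, then serial half-dilutions of test agent were added. After 24 h incubation, MTS reagent was added for 1 h and absorbance read at 492 nm.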

Mus musculus [2] = assay: Antiinflammatory activity in Balb/C chronic mouse ear edema model assessed as reduction in TPA-induced redness in ears at 0.9 umol/ear administered topically, bid from day 7 to day 10 measured every day during compound administration relative to control; format: functional, organism-based
THP-1 [3] = assay: Antiinflammatory activity in human THP1 cells assessed as inhibition of TPA/ionomycin-induced extracellular IL-1beta level at 3 uM incubated 1 hr prior to TPA/ionomycin challenge measured after 24 hrs by ELISA; format: functional
Method in brief: (§2)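 THP-1 monocytes (100 000/well) in RPMI-1640 preincubated 1 h with test agent, ethanol ≤0.05%. Stimulated with TPA 40 ng/mL/ionomycin 1 μM (final) for 24 h at 37 °C, 5% CO2. Supernatant kept for extracellular cytokines. Washed cells were lysed in ice-cold RIPA with protease inhibitors for intracellular IL-1β and pro-IL-1β. ELISA read-out; n = 6.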

[4] = Antiinflammatory activity in human NHEK cells assessed as inhibition of TPA/ionomycin-induced extracellular TNF-alpha production at 3 uM incubated for 1 hr prior to TPA/ionomycin challenge measured after 6 hrs by ELISA; format: functional
Method in brief: (§3)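 Primary neonatal keratinocytes (passage ≤3) seeded at 10 000/well for 18 h at 37 °C, 5% CO2, then given fresh medium. Preincubated 1 h with test agent, then stimulated with TPA 40 ng/mL/ionomycin 1 μM. Supernatants taken at 6 and 24 h, centrifuged and stored at −80 °C. Extracellular cytokines measured by ELISA; means ± SEM, n = 6.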

THP-1 [5] = assay: Antiinflammatory activity in human THP1 cells assessed as inhibition of TPA/ionomycin-induced extracellular IL-1beta level at 30 uM incubated 1 hr prior to TPA/ionomycin challenge measured after 24 hrs by ELISA; format: functional; method in brief: as §2
THP-1 [6] = assay: Cytotoxicity against human THP1 cells assessed as cell viability at <60 uM after 24 hrs by MTS assay; format: cell-based; conditions: thp-1, 24 h; method in brief: as §1
[7] = tested on: neonatal human epidermal keratinocytes (Homo sapiens); assay: Antiinflammatory activity in human NHEK cells assessed as inhibition of TPA/ionomycin-induced extracellular TNF-alpha production at 30 uM incubated for 1 hr prior to TPA/ionomycin challenge measured after 6 to 24 hrs by ELISA
THP-1 [8] = assay: Antiinflammatory activity in human THP1 cells assessed as inhibition of TPA/ionomycin-induced intracellular proIL-1beta level at 30 uM incubated 1 hr prior to TPA/ionomycin challenge measured after 24 hrs by ELISA; format: functional; method in brief: as §2
Mus musculus [9] = assay: Antiinflammatory activity in Balb/C chronic mouse ear edema model assessed as reduction in TPA-induced edema at 0.9 umol/ear administered topically, bid from day 7 to day 10 measured every day during compound administration relative to control; format: functional; design: scale not given: the % may be the effect or the level left
Method in brief: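 Male Balb/C mice, 7–9 weeks old, acclimated at least 4 days. 20 μL TPA (125 μg/mL) was applied to inner and outer surfaces of both ears on alternate days from day 0. Test agent at 0.9 μmol/ear in 20 μL ethanol was applied topically to both ears morning and afternoon on days 7–9, with one more dose on day 10 morning. Ear thickness was read with a digital micrometer on days 0–4 and 7–10; means ± SEM, n ≥ 6.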

THP-1 [10] = assay: Antiinflammatory activity in human THP1 cells assessed as inhibition of TPA/ionomycin-induced intracellular IL-1beta level at 30 uM incubated 1 hr prior to TPA/ionomycin challenge measured after 24 hrs by ELISA; format: functional; method in brief: as §2
Mus musculus [11] = assay: Antiinflammatory activity in Balb/C chronic mouse ear edema model assessed as reduction in TPA-induced scaling in ears at 0.9 umol/ear administered topically, bid from day 7 to day 10 measured every day during compound administration relative to control; format: functional, organism-based
[12] = Antiinflammatory activity in human NHEK cells assessed as inhibition of TPA/ionomycin-induced extracellular IL-6 production at 30 uM incubated for 1 hr prior to TPA/ionomycin challenge measured after 6 hrs by ELISA; format: functional; method in brief: as §3
[13] = tested on: neonatal human epidermal keratinocytes (Homo sapiens); assay: Antiinflammatory activity in human NHEK cells assessed as inhibition of TPA/ionomycin-induced extracellular TNF-alpha production at 3 uM incubated for 1 hr prior to TPA/ionomycin challenge measured after 24 hrs by ELISA
Mus musculus [14] = assay: Antiinflammatory activity in Balb/C mouse ear edema model assessed as reduction of TPA-induced IL-1beta production at 0.9 umol/ear by ELISA relative to control; format: functional; design: scale not given: the % may be the effect or the level left
Method in brief: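 Acute TPA ear model in male Balb/C mice, killed 6 h after treatment (0.9 μmol/ear topical). 5 mm ear punches were homogenized in 50 mM Tris-HCl pH 7.4/1 mM EDTA with protease inhibitors, then held 15 min on ice with 1% Triton X-100. Spun at 9500g, 4 °C; supernatant assayed by ELISA. Basal untreated-ear levels were subtracted.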

[15] = Cytotoxicity against human NHEK cells assessed as cell viability at <60 uM after 24 hrs by MTS assay; format: cell-based; method in brief: as §1
Mus musculus [16] = assay: Antiinflammatory activity in Balb/C chronic mouse ear edema model assessed as reduction in TPA-induced flaky appearance in ears at 0.9 umol/ear administered topically, bid from day 7 to day 10 measured every day during compound administration relative to control; format: functional, organism-based
[17] = Antiinflammatory activity in human NHEK cells assessed as inhibition of TPA/ionomycin-induced extracellular IL-6 production at 30 uM incubated for 1 hr prior to TPA/ionomycin challenge measured after 24 hrs by ELISA; format: functional; method in brief: as §3
THP-1 [18] = assay: Antiinflammatory activity in human THP1 cells assessed as inhibition of TPA/ionomycin-induced TNF-alpha production at 30 uM incubated 1 hr prior to TPA/ionomycin challenge measured after 24 hrs by ELISA; format: functional; method in brief: as §2
[19] = tested on: neonatal human epidermal keratinocytes (Homo sapiens); assay: Antiinflammatory activity in human NHEK cells assessed as inhibition of TPA/ionomycin-induced IL-1alpha production at 0.3 to 30 uM incubated for 1 hr prior to TPA/ionomycin challenge measured after 6 to 24 hrs by ELISA
RAW264.7 [20] = assay: Antiinflammatory activity in mouse RAW264.7 cells assessed as inhibition of LPS-induced NO production at 3 to 30 uM incubated for 1 hr prior to LPS-challenge measured after 24 hrs by Greiss assay; format: functional, cell-based
Method in brief: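 RAW264.7 macrophages (100 000/well) in DMEM preincubated 1 h with test agent at 3 or 30 μM. Stimulated with LPS 1 μg/mL final for 24 h at 37 °C, 5% CO2. Supernatant nitrite measured by Griess reaction (sulfanilic acid and N-naphthylethylenediamine in 5% HCl, 10 min at 37 °C). A540 read against a sodium nitrite standard curve; n = 8.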

RAW264.7 [21] = assay: Cytotoxicity against mouse RAW264.7 cells assessed as cell viability at <60 uM after 24 hrs by MTS assay; format: cell-based; conditions: raw264.7, 24 h; method in brief: as §1
Mus musculus [22] = assay: Antiinflammatory activity in Balb/C chronic mouse ear edema model assessed as reduction in TPA-induced myeloperoxidase accumulation at 0.9 umol/ear administered topically, bid from day 7 to day 10 measured every day during compound administration relative to control; format: functional; design: scale not given: the % may be the effect or the level left
Method in brief: (§4)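 Chronic TPA ear model in male Balb/C mice: topical dosing at 0.9 μmol/ear in ethanol, twice daily days 7–9 and once on day 10, then euthanasia. 5 mm ear punches were homogenized in 80 mM PBS pH 5.4 with 0.5% HTAB and centrifuged. Supernatant in duplicate was reacted with H2O2 and 18.4 mM tetramethylbenzidine for 3 min at 37 °C. Stopped with sodium acetate pH 3.0; A600 read as neutrophil marker.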

[23] = tested on: neonatal human epidermal keratinocytes (Homo sapiens); assay: Antiinflammatory activity in human NHEK cells assessed as inhibition of TPA/ionomycin-induced IL-8 production at 0.3 to 30 uM incubated for 1 hr prior to TPA/ionomycin challenge measured after 6 to 24 hrs by ELISA
[24] = Cytotoxicity against human NHEK cells assessed as cell viability at 30 uM after 24 hrs by MTS assay; format: cell-based; method in brief: as §1
Mus musculus [25] = assay: Antiinflammatory activity in Balb/C chronic mouse ear edema model assessed as reduction in influx of neutrophils at 0.9 umol/ear administered topically, bid from day 7 to day 10 measured every day during compound administration relative to control; format: functional, organism-based; method in brief: as §4
THP-1 [26] = assay: Antiinflammatory activity in human THP1 cells assessed as inhibition of TPA/ionomycin-induced intracellular proIL-1beta level at 5 uM incubated 1 hr prior to TPA/ionomycin challenge measured after 24 hrs by ELISA; format: functional, cell-based; method in brief: as §2
THP-1 [27] = assay: Antiinflammatory activity in human THP1 cells assessed as inhibition of TPA/ionomycin-induced intracellular IL-1beta level at 5 uM incubated 1 hr prior to TPA/ionomycin challenge measured after 24 hrs by ELISA; format: functional, cell-based; method in brief: as §2
THP-1 [28] = assay: Antiinflammatory activity in human THP1 cells assessed as inhibition of TPA/ionomycin-induced extracellular TNF-alpha production at 5 uM incubated 1 hr prior to TPA/ionomycin challenge measured after 24 hrs by ELISA; format: functional, cell-based; method in brief: as §2
THP-1 [29] = assay: Antiinflammatory activity in human THP1 cells assessed as inhibition of TPA/ionomycin-induced extracellular IL-1beta level at 5 uM incubated 1 hr prior to TPA/ionomycin challenge measured after 24 hrs by ELISA; format: functional, cell-based; method in brief: as §2

C[C@]1(CCc2ccoc2)[C@H](COC(=O)c2ccccc2)CC[C@@]2(C)C(C(=O)O)=C[C@H](O)C[C@H]12
Activity (THP-1 [1]): Non-toxic | Activity (Mus musculus [2]): Active | inhibition at 3 µM (THP-1 [3]): 18% | inhibition at 3 µM [4]: 26.2% | inhibition at 30 µM (THP-1 [5]): 26.3% | Activity (THP-1 [6]): Non-toxic | inhibition [7]: inactive | inhibition at 30 µM (THP-1 [8]): 17% | Activity (Mus musculus [9]): 41.1% | inhibition at 30 µM (THP-1 [10]): 15% | Activity (Mus musculus [11]): Active | inhibition at 30 µM [12]: 33.2% | inhibition [13]: inactive | Activity (Mus musculus [14]): 78% | Activity [15]: Non-toxic | Activity (Mus musculus [16]): Active | inhibition at 30 µM [17]: 41.5% | inhibition at 30 µM (THP-1 [18]): 19.7% | inhibition [19]: inactive | inhibition (RAW264.7 [20]): inactive | Activity (RAW264.7 [21]): Non-toxic | Activity (Mus musculus [22]): 81.5% | inhibition [23]: inactive | Activity [24]: Non-toxic | Activity (Mus musculus [25]): Active

CCC(=O)OCC(=O)[C@@]1(OC(=O)CC)[C@@H](C)C[C@H]2[C@@H]3CCC4=CC(=O)C=C[C@]4(C)[C@@]3(F)[C@@H](O)C[C@@]21C [BETAMETHASONE DIPROPIONATE]
Activity (Mus musculus [9]): 54.2% | Activity (Mus musculus [22]): 90%

Cc1ccc(S(=O)(=O)/C=C/C#N)cc1
inhibition (THP-1 [26]): Active | inhibition (THP-1 [27]): Active | inhibition (THP-1 [28]): Active | inhibition (THP-1 [29]): Active

From ChEMBL document CHEMBL3102701, “Polyandric acid A, a clerodane diterpenoid from the Australian medicinal plant Dodonaea polyandra, attenuates pro-inflammatory cytokine secretion in vitro and in vivo” (J Nat Prod, 2014)
